Source: ChEMBL document CHEMBL4390675, “Dopamine D4 Receptor-Selective Compounds Reveal Structure-Activity Relationships that Engender Agonist Efficacy” (J Med Chem, 2019)
pEC50, pIC50, pKi: −log10 of the molar value. Active and inactive are the calls of the source. The rule behind the calls is not given here.

Each compound was assayed against T1, D(2) dopamine receptor (Homo sapiens, UniProt P14416) (assay: Agonist activity at human D2L receptor expressed in CHOK1 cells assessed as inhibition of forskolin-induced cAMP accumulation measured after 30 mins by Eu-cAMP tracer based TR-FRET assay). Details: not given.
Format: cell-based
Summary of the method: (§1)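 LANCE Ultra TR-FRET cAMP assay in CHO-K1 cells stably expressing human D2R long isoform or D4R. Cells were plated in HBSS/5 mM HEPES/0.2 μM metabisulfite, then immediately given compound plus forskolin (10 μM final) for 30 min at room temperature. Eu-cAMP tracer and ULight-anti-cAMP were added for 2 h in the dark. Values are % of maximal dopamine signal, nonlinear regression of triplicate runs, n = 3–4.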

T1 sequence (P14416 whole entry): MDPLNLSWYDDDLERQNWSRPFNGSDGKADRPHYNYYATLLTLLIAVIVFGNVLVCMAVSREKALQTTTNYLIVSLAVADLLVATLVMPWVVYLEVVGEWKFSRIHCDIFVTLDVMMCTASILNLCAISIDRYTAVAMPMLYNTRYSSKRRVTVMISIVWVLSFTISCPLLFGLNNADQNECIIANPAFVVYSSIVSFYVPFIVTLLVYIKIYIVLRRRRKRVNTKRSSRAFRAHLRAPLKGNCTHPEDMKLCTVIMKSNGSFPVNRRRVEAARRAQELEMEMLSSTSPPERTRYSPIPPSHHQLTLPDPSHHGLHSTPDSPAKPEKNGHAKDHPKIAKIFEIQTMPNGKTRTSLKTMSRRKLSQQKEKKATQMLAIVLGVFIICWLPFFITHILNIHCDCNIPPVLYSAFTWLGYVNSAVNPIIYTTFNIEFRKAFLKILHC

SMILES | EC50
Cc1cccc(NC(=O)CN2CCC(c3ccccc3)CC2)c1 | Not Active
Cc1ccc(C2CCN(CC(=O)Nc3cccc(C)c3)CC2)nc1 | Not Active
Cc1cccc(NC(=O)CN2CCC(c3ccc(Cl)cc3)CC2)c1 | Not Active

The compounds below were run against T1, D(2) dopamine receptor (assay: Antagonist activity at human D2L receptor expressed in CHOK1 cells assessed as suppression of dopamine-induced inhibition of forskolin-stimulated cAMP accumulation measured after 30 mins by Eu-cAMP tracer based TR-FRET assay relative to dopamine). Details: 0.5 h.
Format: cell-based

SMILES | inhibition (INH)
Cc1cccc(NC(=O)CN2CCC(c3ccccc3)CC2)c1 | 100%
Cc1ccc(C2CCN(CC(=O)Nc3cccc(C)c3)CC2)nc1 | 100%
Cc1cccc(NC(=O)CN2CCC(c3ccc(Cl)cc3)CC2)c1 | 97.5%

What follows are compounds tested against T2, D(4) dopamine receptor (Homo sapiens, UniProt P21917) (assay: Antagonist activity at human D4 receptor expressed in CHOK1 cells assessed as suppression of dopamine-induced inhibition of forskolin-stimulated cAMP accumulation measured after 30 mins by Eu-cAMP tracer based TR-FRET assay). Details: not given.
T2 sequence (P21917 whole entry): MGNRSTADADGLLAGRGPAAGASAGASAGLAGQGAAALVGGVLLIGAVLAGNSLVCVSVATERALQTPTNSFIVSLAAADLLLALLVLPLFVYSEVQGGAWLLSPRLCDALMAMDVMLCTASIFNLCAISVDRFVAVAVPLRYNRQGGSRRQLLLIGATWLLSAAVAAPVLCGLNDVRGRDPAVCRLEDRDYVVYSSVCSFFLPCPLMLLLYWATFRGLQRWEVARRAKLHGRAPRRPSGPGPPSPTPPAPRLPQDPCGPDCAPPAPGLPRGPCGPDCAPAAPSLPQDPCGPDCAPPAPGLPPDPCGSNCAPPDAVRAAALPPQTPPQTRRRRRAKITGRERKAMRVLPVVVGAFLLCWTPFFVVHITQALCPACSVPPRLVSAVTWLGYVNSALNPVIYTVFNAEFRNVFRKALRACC
Format: functional, cell-based

SMILES | pIC50
Cc1cccc(NC(=O)CN2CCC(c3ccccc3)CC2)c1 | 8.70
Cc1ccc(C2CCN(CC(=O)Nc3cccc(C)c3)CC2)nc1 | 6.34

Each compound was assayed against T3, D(4) dopamine receptor (Homo sapiens) (UniProt P21917) (assay: Agonist activity at human D4 receptor expressed in CHOK1 cells assessed as inhibition of forskolin-induced cAMP accumulation measured after 30 mins by Eu-cAMP tracer based TR-FRET assay relative to dopamine). Details: not given.
T3 sequence (whole entry): T2 sequence (P21917 whole entry)
Format: functional, cell-based
Summary of the method: as §1

SMILES | Emax
Cc1cccc(NC(=O)CN2CCC(c3ccccc3)CC2)c1 | 32.9%

Each compound was assayed against T2, D(4) dopamine receptor (assay: Agonist activity at human D4 receptor expressed in CHOK1 cells assessed as inhibition of forskolin-induced cAMP accumulation measured after 30 mins by Eu-cAMP tracer based TR-FRET assay). Details: not given.
Format: functional, cell-based
Summary of the method: as §1

SMILES | EC50
Cc1ccc(C2CCN(CC(=O)Nc3cccc(C)c3)CC2)nc1 | Not Active
Cc1cccc(NC(=O)CN2CCC(c3ccc(Cl)cc3)CC2)c1 | Not Active

Same assay, conditions: read-out: EC50

SMILES | pEC50
Cc1cccc(NC(=O)CN2CCC(c3ccccc3)CC2)c1 | 7.81

The compounds below were run against T4, D(3) dopamine receptor (Homo sapiens, UniProt P35462) (assay: Displacement of [3H]N-methylspiperone from human D3 receptor expressed in HEK293 cell membranes measured after 60 mins by scintillation counting method). Details: not given.
Summary of the method: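 HEK293 cells stably expressing human D3R; membranes in EBSS buffer pH 7.4, stored at −80 °C. 20 μg protein/well with 0.4 nM [3H]N-methylspiperone (final), half-log dilutions in 30% DMSO, in triplicate. 60 min at room temperature, then GF/B filtration. Nonspecific binding with 10 μM (+)-butaclamol.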

T4 sequence (P35462 whole entry): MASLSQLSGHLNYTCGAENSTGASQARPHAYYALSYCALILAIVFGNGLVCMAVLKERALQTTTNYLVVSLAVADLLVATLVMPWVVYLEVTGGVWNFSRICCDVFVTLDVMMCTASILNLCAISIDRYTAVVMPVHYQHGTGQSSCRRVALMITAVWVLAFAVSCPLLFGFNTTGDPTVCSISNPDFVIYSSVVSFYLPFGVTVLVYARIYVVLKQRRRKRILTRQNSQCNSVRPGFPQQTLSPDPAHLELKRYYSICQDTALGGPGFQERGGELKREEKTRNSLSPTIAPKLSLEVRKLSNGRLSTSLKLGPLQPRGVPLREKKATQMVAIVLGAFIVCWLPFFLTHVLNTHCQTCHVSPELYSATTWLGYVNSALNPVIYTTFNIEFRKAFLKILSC

SMILES | pKi
Cc1cccc(NC(=O)CN2CCC(c3ccccc3)CC2)c1 | 6.36
Cc1ccc(C2CCN(CC(=O)Nc3cccc(C)c3)CC2)nc1 | < 4.30
Cc1cccc(NC(=O)CN2CCC(c3ccc(Cl)cc3)CC2)c1 | 4.58

Each compound was assayed against T2, D(4) dopamine receptor (assay: Displacement of [3H]N-methylspiperone from human D4.4 receptor expressed in HEK293 cell membranes measured after 60 mins by scintillation counting method). Details: not given.
Summary of the method: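 Frozen HEK293 membranes stably expressing human D4.4R (30 μg/well) in EBSS-bicarbonate buffer, pH 7.4, were incubated with 0.4 nM [3H]N-methylspiperone and half-log compound dilutions (30% DMSO vehicle) for 60 min at room temperature. Nonspecific binding was defined by 10 μM (+)-butaclamol. Samples were filtered on GF/B filters and counted by scintillation.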

SMILES | pKi
Cc1cccc(NC(=O)CN2CCC(c3ccccc3)CC2)c1 | 7.59
Cc1ccc(C2CCN(CC(=O)Nc3cccc(C)c3)CC2)nc1 | 7.38

These compounds were tested against T2, D(4) dopamine receptor (assay: Displacement of [3H](R)-(+)-7-OH-DPAT from human D4.4 receptor expressed in HEK293 cell membranes measured after 90 mins by scintillation counting method). Details: not given.
Summary of the method: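 HEK293 cells stably expressing human D4.4R; membranes used fresh in 50 mM Tris, 10 mM MgCl2, 1 mM EDTA, pH 7.4. 60 μg protein/well with 3 nM [3H]-(R)-(+)-7-OH-DPAT (final), half-log dilutions in 30% DMSO, in triplicate. 90 min at room temperature, then GF/B filtration. Nonspecific binding with 10 μM (+)-butaclamol.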

SMILES | pKi
Cc1cccc(NC(=O)CN2CCC(c3ccccc3)CC2)c1 | 8.85
Cc1ccc(C2CCN(CC(=O)Nc3cccc(C)c3)CC2)nc1 | 8.16

The compounds below were run against T4, D(3) dopamine receptor (assay: Antagonist activity at human D3 receptor expressed in CHOK1 cells assessed as inhibition of dopamine-induced beta-arrestin recruitment measured after 90 mins by luminescence assay). Details: not given.
Format: cell-based
Summary of the method: (§2)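 Antagonist-mode PathHunter β-arrestin assay in CHO-K1 cells stably expressing human D2R long isoform or D3R, seeded overnight. Compound dilutions in PBS with 0.2 μM metabisulfite were co-incubated with an EC80 dopamine concentration for 90 min at 37 °C. Detection reagent was added for 45–60 min at room temperature, then luminescence was read. Values are % of dopamine EC80 response, from nonlinear regression of triplicate runs, n = 3–4.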

SMILES | IC50
Cc1ccc(C2CCN(CC(=O)Nc3cccc(C)c3)CC2)nc1 | Not Active
Cc1cccc(NC(=O)CN2CCC(c3ccc(Cl)cc3)CC2)c1 | Not Active

Same assay, conditions: read-out: IC50

SMILES | pIC50
Cc1cccc(NC(=O)CN2CCC(c3ccccc3)CC2)c1 | < 4.30

These compounds were tested against T4, D(3) dopamine receptor (assay: Displacement of [3H](R)-(+)-7-OH-DPAT from human D3 receptor expressed in HEK293 cell membranes measured after 90 mins by scintillation counting method). Details: not given.
Summary of the method: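 Fresh HEK293 hD3R membranes (40 μg/well) in 50 mM Tris, 10 mM MgCl2, 1 mM EDTA, pH 7.4 were incubated with 0.5 nM [3H]-(R)-(+)-7-OH-DPAT and half-log compound dilutions in 30% DMSO for 90 min at room temperature. Nonspecific binding was defined with 10 μM (+)-butaclamol. Samples were filtered on PEI-soaked GF/B filters and counted by scintillation.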

SMILES | pKi
Cc1cccc(NC(=O)CN2CCC(c3ccccc3)CC2)c1 | 6.11
Cc1ccc(C2CCN(CC(=O)Nc3cccc(C)c3)CC2)nc1 | < 5.00

What follows are compounds tested against T2, D(4) dopamine receptor (assay: Agonist activity at human D4 receptor expressed in CHOK1 cells assessed as induction of beta-arrestin recruitment measured after 90 mins by luminescence assay). Details: not given.
Format: cell-based
Summary of the method: (§3)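 PathHunter enzyme-complementation assay in CHO-K1 cells stably expressing human D2R long isoform, D3R or D4R, seeded overnight in Ham's F12/10% FBS. Compounds were diluted in PBS with 0.2 μM sodium metabisulfite and applied at multiple concentrations for 90 min at 37 °C. Detection reagent was added for 45–60 min at room temperature, then luminescence was read. Values are % of maximal dopamine response, from nonlinear regression of triplicate runs, mean ± SEM, n = 3–4.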

SMILES | EC50
Cc1ccc(C2CCN(CC(=O)Nc3cccc(C)c3)CC2)nc1 | Not Active
Cc1cccc(NC(=O)CN2CCC(c3ccc(Cl)cc3)CC2)c1 | Not Active

Same assay, conditions: read-out: EC50

SMILES | pEC50
Cc1cccc(NC(=O)CN2CCC(c3ccccc3)CC2)c1 | 6.62

These compounds were tested against D(1B) dopamine receptor (Homo sapiens) (UniProt P21918) (assay: Agonist activity at D5 receptor (unknown origin) stably expressed in CHOK1 cells assessed as induction of beta-arrestin recruitment measured after 90 mins by luminescence assay). Details: not given.
Format: cell-based

Chain of D(1B) dopamine receptor (Homo sapiens) (P21918 whole entry): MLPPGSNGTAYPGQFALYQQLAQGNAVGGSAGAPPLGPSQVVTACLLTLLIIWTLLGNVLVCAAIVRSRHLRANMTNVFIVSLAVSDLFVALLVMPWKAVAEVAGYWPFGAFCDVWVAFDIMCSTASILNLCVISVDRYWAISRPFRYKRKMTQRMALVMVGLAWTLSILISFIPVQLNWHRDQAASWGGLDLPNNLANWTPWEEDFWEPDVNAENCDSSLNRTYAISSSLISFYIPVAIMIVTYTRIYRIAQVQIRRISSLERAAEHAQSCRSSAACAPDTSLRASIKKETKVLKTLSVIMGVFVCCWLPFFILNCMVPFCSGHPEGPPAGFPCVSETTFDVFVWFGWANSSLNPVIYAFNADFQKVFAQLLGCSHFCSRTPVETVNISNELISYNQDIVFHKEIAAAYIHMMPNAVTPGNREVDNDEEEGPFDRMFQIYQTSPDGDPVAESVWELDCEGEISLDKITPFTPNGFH

SMILES | Activity
Cc1cccc(NC(=O)CN2CCC(c3ccccc3)CC2)c1 | inactive

Each compound was assayed against T1, D(2) dopamine receptor (assay: Antagonist activity at human D2L receptor expressed in CHOK1 cells assessed as inhibition of dopamine-induced beta-arrestin recruitment measured after 90 mins by luminescence assay relative to control). Details: not given.
Format: cell-based
Summary of the method: as §2

SMILES | INH
Cc1cccc(NC(=O)CN2CCC(c3ccccc3)CC2)c1 | 99.7%
Cc1ccc(C2CCN(CC(=O)Nc3cccc(C)c3)CC2)nc1 | 100%
Cc1cccc(NC(=O)CN2CCC(c3ccc(Cl)cc3)CC2)c1 | 100%

What follows are compounds tested against D(1A) dopamine receptor (Homo sapiens) (UniProt P21728) (assay: Antagonist activity at D1 receptor (unknown origin) stably expressed in CHOK1 cells assessed as inhibition of dopamine-induced beta-arrestin recruitment measured after 90 mins by luminescence assay). Details: not given.
Format: cell-based

Chain of D(1A) dopamine receptor (Homo sapiens) (P21728 whole entry): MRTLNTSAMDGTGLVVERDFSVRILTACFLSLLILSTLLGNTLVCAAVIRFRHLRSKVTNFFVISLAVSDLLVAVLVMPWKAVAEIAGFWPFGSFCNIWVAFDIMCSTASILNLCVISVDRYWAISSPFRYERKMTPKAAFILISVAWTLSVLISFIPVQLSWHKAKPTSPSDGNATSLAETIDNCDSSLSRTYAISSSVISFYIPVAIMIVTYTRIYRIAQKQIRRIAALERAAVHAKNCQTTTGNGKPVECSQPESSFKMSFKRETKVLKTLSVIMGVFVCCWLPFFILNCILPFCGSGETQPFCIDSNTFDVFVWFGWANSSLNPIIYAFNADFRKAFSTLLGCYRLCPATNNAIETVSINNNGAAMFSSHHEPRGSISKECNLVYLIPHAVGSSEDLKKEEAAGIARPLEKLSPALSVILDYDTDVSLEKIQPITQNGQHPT

SMILES | inhibition
Cc1cccc(NC(=O)CN2CCC(c3ccccc3)CC2)c1 | inactive

Each compound was assayed against T3, D(4) dopamine receptor (Homo sapiens) (assay: Antagonist activity at human D4 receptor expressed in CHOK1 cells assessed as inhibition of dopamine-induced beta-arrestin recruitment measured after 90 mins by luminescence assay relative to control). Details: not given.
Format: cell-based
Design: concentration or dose not given beside the values

SMILES | inhibition
Cc1cccc(NC(=O)CN2CCC(c3ccccc3)CC2)c1 | 93.3%

What follows are compounds tested against D(1B) dopamine receptor (Homo sapiens) (UniProt P21918) (assay: Antagonist activity at D5 receptor (unknown origin) stably expressed in CHOK1 cells assessed as inhibition of dopamine-induced beta-arrestin recruitment measured after 90 mins by luminescence assay). Details: not given.
Format: cell-based

SMILES | inhibition
Cc1cccc(NC(=O)CN2CCC(c3ccccc3)CC2)c1 | inactive

What follows are compounds tested against T3, D(4) dopamine receptor (Homo sapiens) (assay: Antagonist activity at human D4 receptor expressed in CHOK1 cells assessed as suppression of dopamine-induced inhibition of forskolin-stimulated cAMP accumulation measured after 30 mins by Eu-cAMP tracer based TR-FRET assay relative to dopamine). Details: not given.
Format: functional, cell-based
Design: concentration or dose not given beside the values

SMILES | inhibition
Cc1cccc(NC(=O)CN2CCC(c3ccccc3)CC2)c1 | 46.7%

The compounds below were run against T3, D(4) dopamine receptor (Homo sapiens) (assay: Agonist activity at human D4 receptor expressed in CHOK1 cells assessed as induction of beta-arrestin recruitment measured after 90 mins by luminescence assay relative to control). Details: not given.
Format: cell-based
Summary of the method: as §3

SMILES | Emax
Cc1cccc(NC(=O)CN2CCC(c3ccccc3)CC2)c1 | 14%

These compounds were tested against T1, D(2) dopamine receptor (assay: Agonist activity at human D2L receptor expressed in CHOK1 cells assessed as induction of beta-arrestin recruitment measured after 90 mins by luminescence assay). Details: not given.
Format: cell-based
Summary of the method: as §3

SMILES | EC50
Cc1cccc(NC(=O)CN2CCC(c3ccccc3)CC2)c1 | Not Active
Cc1ccc(C2CCN(CC(=O)Nc3cccc(C)c3)CC2)nc1 | Not Active
Cc1cccc(NC(=O)CN2CCC(c3ccc(Cl)cc3)CC2)c1 | Not Active

These compounds were tested against T2, D(4) dopamine receptor (assay: Antagonist activity at human D4 receptor expressed in CHOK1 cells assessed as inhibition of dopamine-induced beta-arrestin recruitment measured after 90 mins by luminescence assay). Details: read-out: IC50.
Format: cell-based

SMILES | pIC50
Cc1cccc(NC(=O)CN2CCC(c3ccccc3)CC2)c1 | 6.87
Cc1ccc(C2CCN(CC(=O)Nc3cccc(C)c3)CC2)nc1 | 6.40

The compounds below were run against D(1A) dopamine receptor (Homo sapiens) (UniProt P21728) (assay: Agonist activity at D1 receptor (unknown origin) stably expressed in CHOK1 cells assessed as induction of beta-arrestin recruitment measured after 90 mins by luminescence assay). Details: not given.
Format: cell-based

SMILES | Activity
Cc1cccc(NC(=O)CN2CCC(c3ccccc3)CC2)c1 | inactive

These compounds were tested against T4, D(3) dopamine receptor (assay: Agonist activity at human D3 receptor expressed in CHOK1 cells assessed as induction of beta-arrestin recruitment measured after 90 mins by luminescence assay). Details: not given.
Format: cell-based
Summary of the method: as §3

SMILES | EC50
Cc1cccc(NC(=O)CN2CCC(c3ccccc3)CC2)c1 | Not Active
Cc1ccc(C2CCN(CC(=O)Nc3cccc(C)c3)CC2)nc1 | Not Active
Cc1cccc(NC(=O)CN2CCC(c3ccc(Cl)cc3)CC2)c1 | Not Active
